The text below walks through data of ChEMBL document CHEMBL3596140, “Bisleuconothine A Induces Autophagosome Formation by Interfering with AKT-mTOR Signaling Pathway” (J Nat Prod, 2015).

pIC50: −log10 of the molar value. The source made the active and inactive calls. No cut-off for these calls is given here.

The test system of assay [1] is A549. Description: Induction of apoptosis in human A549 cells at 24 uM after 24 hrs by FITC-annexin V/propidium iodide staining-based flow cytometric analysis. It is filed as functional, cell-based. Put shortly: (§1)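 A549 cells (5 × 10^5 cells/dish) exposed to compound (24 μM, or 100 nM for vinblastine) for 24 h. Cells washed twice with PBS and stained with FITC–annexin V plus propidium iodide in FACS buffer with 0.3% BSA. Quadrant distribution read by flow cytometry against untreated cells.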
On the technique in general: A flow cytometer gives signals particle by particle.

Assay [2] relates to A549. In words: Effect on localization of lysosome puncta with LAMP2 in human A549 cells at 6 uM after 6 hrs by immunofluorescence staining-based microscopic analysis relative to control. Format: functional, cell-based. Summed up:
(§2)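 A549 cells on chamber slides placed in serum-free medium for 1 h, then exposed for 6 h to 6 μM compound, 5 μM everolimus or 400 nM bafilomycin A1. Fixed in ice-cold methanol for 15 min at −20 °C and blocked. Stained for LC3B, LAMP2 and p62 with Alexa Fluor 488/546/647 secondaries, mounted with DAPI, and puncta assessed by fluorescence microscopy.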

The test system of assay [3] is A549. In words: Inhibition of AKT phosphorylation at thr308 in human A549 cells at 6 uM after 3 to 24 hrs by Western blot analysis. Format: cell-based. Summed up:
(§3)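 A549 total lysates harvested 3, 6, 12 or 24 h after exposure to 6 μM compound or 5 μM everolimus. Western blot on PVDF with antibodies to phospho-mTOR Ser2448, phospho-AKT Thr308 and Ser473, phospho-p70S6K Thr389, phospho-PDK1 Ser241 and PRAS40 Thr246, alongside total proteins and β-actin.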

Assay [4] concerns A549. Description: Induction of autophagy in human A549 cells assessed as increase in LC3-2 expression at 6 uM by Western blot analysis. It is filed as functional, cell-based. The settings on record: TDE = time-dependent effect. Put shortly:
(§4)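 A549 and MCF7 cells exposed to 6 μM compound, with everolimus 5 μM as autophagy positive control. Total lysates harvested at 0, 4, 8, 12 or 24 h. LC3-I and LC3-II (lipidated) levels assessed by Western blot with LC3B antibody.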
In general terms: Immunoblotting shows a protein as a band on a membrane.

Assay [5] concerns the target T1, 3-phosphoinositide-dependent protein kinase 1 (Homo sapiens) (UniProt O15530).
T1 sequence (whole entry): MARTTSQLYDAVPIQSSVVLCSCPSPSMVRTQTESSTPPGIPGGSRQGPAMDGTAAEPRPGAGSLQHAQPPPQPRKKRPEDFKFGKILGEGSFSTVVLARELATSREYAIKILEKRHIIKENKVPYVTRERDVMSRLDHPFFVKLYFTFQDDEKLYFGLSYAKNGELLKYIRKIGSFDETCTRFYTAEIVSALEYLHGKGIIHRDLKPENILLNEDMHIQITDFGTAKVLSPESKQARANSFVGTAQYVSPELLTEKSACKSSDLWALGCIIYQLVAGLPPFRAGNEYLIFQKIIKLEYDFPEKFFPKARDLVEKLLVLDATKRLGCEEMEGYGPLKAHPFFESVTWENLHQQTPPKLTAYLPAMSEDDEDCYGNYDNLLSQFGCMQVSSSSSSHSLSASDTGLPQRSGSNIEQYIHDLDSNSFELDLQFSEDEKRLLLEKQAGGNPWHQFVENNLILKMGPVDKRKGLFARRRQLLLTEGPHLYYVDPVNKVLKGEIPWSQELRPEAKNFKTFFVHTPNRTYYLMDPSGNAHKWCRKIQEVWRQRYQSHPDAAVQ
Description: Effect on PDK1 phosphorylation at Ser241 in human A549 cells at 6 uM after 3 to 24 hrs by Western blot analysis. It is filed as cell-based. Put shortly:
as §3

For assay [6], the system named is A549. Description: Cytotoxicity against human A549 cells assessed as induction of cell death at 24 uM after 48 hrs by microscopic analysis. Format: functional, cell-based.
Assay [7] relates to A549. Description: Effect on BimEL protein expression in human A549 cells at 24 uM after 6 to 24 hrs by Western blot analysis. It is filed as functional, cell-based. Summed up:
(§5)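 Total lysates of A549 cells harvested at 0, 6, 12 and 24 h after exposure to 24 μM test agent or 100 nM vinblastine. Proteins resolved, transferred to PVDF and probed for Bcl-xL, Mcl-1, Bcl-2, Bax-1, Bid, PUMA, Bim, Bik and p53, with antibodies diluted in BlockAce and β-actin as loading reference.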

Assay [8] deals with A549. Description: Cytostatic activity against human A549 cells by MTT assay. Format: functional, cell-based. Put shortly: (§6)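 A549 cells in medium with 10% FBS and 1% penicillin–streptomycin, exposed to compound for 48 h. MTT (5 mg/mL stock) added at the end of exposure, then 3 h further incubation. Formazan dissolved in DMSO and read at 550 nm (reference 700 nm) as a measure of succinate dehydrogenase activity. IC50 taken from the concentration–response curve. Microscopy used for confirmation.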
On the technique in general: Tetrazolium dyes change colour on reduction, which living cells bring about.

Assay [9] concerns A549. Description: Effect on Bid protein expression in human A549 cells at 24 uM after 6 to 24 hrs by Western blot analysis. It is filed as functional, cell-based. Summed up:
as §5

Assay [10] addresses Serine/threonine-protein kinase mTOR (Homo sapiens) (UniProt P42345). Description: Effect on mTOR phosphorylation at ser2448 in human A549 cells at 6 uM after 3 to 24 hrs by Western blot analysis. Format: cell-based. Put shortly:
as §3

The subject of assay [11] is A549. Description: Induction of autophagic punctation in human A549 cells assessed as increase of puncta with p62 at 6 uM after 6 hrs by immunofluorescence staining-based microscopic analysis relative to control. Format: functional, cell-based. Summed up:
as §2

Assay [12] relates to A549. Description: Induction of reactive oxygen species generation in human A549 cells at 6 uM incubated in dark for 1 hr by H2DCFDA dye-based flow cytometric analysis. It is filed as functional, cell-based. Put shortly:
(§7)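 A549 cells (4 × 10^5 cells/dish) preloaded with 20 μM H2DCFDA for 1 h, then exposed to compound (6 or 24 μM) for 1 h in the dark at 37 °C. H2O2 at 100 μM served as positive control. Cells washed, resuspended in FACS buffer with 0.3% BSA, and analysed by flow cytometry for intracellular DCF fluorescence intensity.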

Assay [13] relates to A549. In words: Effect on Bik protein expression in human A549 cells at 24 uM after 6 to 24 hrs by Western blot analysis. It is filed as functional, cell-based. Put shortly: as §5
Assay [14] addresses Serine/threonine-protein kinase mTOR (Homo sapiens) (UniProt P42345). In words: Inhibition of mTOR in human A549 cells assessed as downregulation of p70S6K phosphorylation at thr389 at 6 uM after 3 to 24 hrs by Western blot analysis. Format: cell-based. Put shortly: as §3
The test system of assay [15] is A549. In words: Effect on Mcl-1 protein expression in human A549 cells at 24 uM after 6 to 24 hrs by Western blot analysis. Format: functional, cell-based. Put shortly: as §5
Assay [16] relates to A549. Description: Effect on morphological changes in lysosome puncta in human A549 cells at 6 uM after 6 hrs by immunofluorescence staining-based microscopic analysis relative to control. It is filed as functional, cell-based. Summed up: as §2
Assay [17] deals with A549. Description: Inhibition of AKT in human A549 cells assessed as downregulation of PRAS40 phosphorylation at thr246 at 6 uM after 3 to 12 hrs by Western blot analysis. It is filed as cell-based. Put shortly:
as §3

For assay [18], the system named is A549. Description: Induction of autophagy in human A549 cells assessed as increase in LC3-2 expression at 6 uM after 4 to 24 hrs by Western blot analysis.
The test system of assay [19] is A549. In words: Prevention of autophagosome degradation in human A549 cells assessed as upregulation of p62 expression at 6 uM after 6 hrs by Western blot analysis. It is filed as functional, cell-based. Summed up: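 A549 cells kept in serum-free medium for 1 h, then exposed to 6 μM compound or 5 μM everolimus, with or without bafilomycin A1 (400 nM), for 6 h. LC3 and p62 levels in lysates assessed by Western blot to follow autophagic flux.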

The subject of assay [20] is A549. In words: Induction of autophagic punctation in human A549 cells assessed as increase of puncta with LC3 at 6 uM after 6 hrs by immunofluorescence staining-based microscopic analysis relative to control. It is filed as functional, cell-based. Summed up:
as §2

The subject of assay [21] is A549. In words: Effect on Bax-1 protein expression in human A549 cells at 24 uM after 6 to 24 hrs by Western blot analysis. It is filed as functional, cell-based. Summed up:
as §5

The test system of assay [22] is A549. Description: Inhibition of AKT phosphorylation at Ser473 in human A549 cells at 6 uM after 3 to 6 hrs by Western blot analysis. Format: cell-based. Summed up: as §3
The test system of assay [23] is A549. Description: Induction of reactive oxygen species generation in human A549 cells at 24 uM incubated in dark for 1 hr by H2DCFDA dye-based flow cytometric analysis. It is filed as functional, cell-based. Put shortly: as §7
A further assay has as its system MCF7. In words: Induction of autophagy in human MCF7 cells assessed as LC3 lipidation at 6 uM after 4 to 24 hrs by Western blot analysis. It is filed as functional, cell-based. Summed up:
as §4

Assay [24] concerns A549. Description: Effect on Bcl-XL protein expression in human A549 cells at 24 uM after 6 to 24 hrs by Western blot analysis. Format: functional, cell-based. Put shortly: as §5
Assay [25] deals with A549. In words: Effect on p53 protein expression in human A549 cells at 24 uM after 6 to 24 hrs by Western blot analysis. Format: functional, cell-based. Summed up: as §5
Assay [26] has as its system A549. Description: Effect on Puma protein expression in human A549 cells at 24 uM after 6 to 24 hrs by Western blot analysis. Format: functional, cell-based. Summed up:
as §5

Assay [27] relates to A549. In words: Effect on Bcl-2 protein expression in human A549 cells at 24 uM after 6 to 24 hrs by Western blot analysis. It is filed as functional, cell-based. Summed up:
as §5

Assay [28] concerns A549. Description: Cytostatic activity against human A549 cells after 48 hrs by MTT assay. It is filed as functional, cell-based. Put shortly: as §6
Assay [29] deals with A549. In words: Upregulation of p53 protein expression in human A549 cells at 100 nM after 24 hrs by Western blot analysis. It is filed as functional, cell-based. Summed up: as §5
Assay [30] has as its system A549. Description: Induction of apoptosis in human A549 cells assessed as late apoptotic cells at 100 nM after 24 hrs by FITC-annexin V/propidium iodide staining-based flow cytometric analysis relative to control. It is filed as functional. Put shortly: as §1
Assay [31] concerns A549. Description: Cytotoxicity against human A549 cells assessed as induction of cell death by microscopic analysis. It is filed as functional, cell-based.
The test system of assay [32] is A549. In words: Downregulation of Bcl-XL protein expression in human A549 cells at 100 nM after 24 hrs by Western blot analysis. It is filed as functional, cell-based. Put shortly: as §5
Assay [33] relates to A549. In words: Induction of apoptosis in human A549 cells assessed as early apoptotic cells at 100 nM after 24 hrs by FITC-annexin V/propidium iodide staining-based flow cytometric analysis relative to control. Format: functional. Put shortly:
as §1

The test system of assay [34] is A549. In words: Downregulation of Mcl-1 protein expression in human A549 cells at 100 nM after 24 hrs by Western blot analysis. It is filed as functional, cell-based. Summed up:
as §5

Assay [35] concerns A549. In words: Downregulation of BimEL protein expression in human A549 cells at 100 nM after 24 hrs by Western blot analysis. Format: functional, cell-based. Summed up:
as §5

The term pIC50 denotes the negative decadic logarithm of the IC50, by convention in mol/L. Read a low pIC50 as a large IC50. In the case of `CC[C@@]12CCCN3CCc4c(n(c5ccccc45)[C@H](c4ccc(O)c5c4N[C@@H]4CC[C@@]6(CC)CCCN7CC[C@@]54[C@H]76)C1)[C@H]32` [BISLEUCONOTHINE A], the outcome (in the assay on A549 [1]; in assay [5]; in the assay with A549 [7]; in the assay with A549 [9]; in [10]; in the assay on A549 [12]) was inactive. In addition, the outcome in the assay with A549 [13], in the assay with A549 [15], with A549 [21], in the assay on A549 [24], with A549 [25] and in the assay on A549 [26] was inactive. The result in the assay on A549 [27] was inactive. For the same molecule, the result with A549 [2], with A549 [6], with A549 [11], with A549 [16], in the assay on A549 [18] and in the assay on A549 [19] was Active. The outcome in the assay on A549 [20], in the assay with A549 [23] and in the assay on MCF7 was Active. Moreover, the inhibition entry (with A549 [3]; in assay [14]; with A549 [17]; in the assay on A549 [22]) was “Active” throughout. Also, the Activity entry in the assay with A549 [4] was “tde”; in the assay with A549 [8], “Dose-dependent effect”. The same molecule gave a pIC50 in the assay with A549 [8] of 5.10.

Take `CC[C@]1(O)C[C@@H]2CN(CCc3c([nH]c4ccccc34)[C@@](C(=O)OC)(c3cc4c(cc3OC)N(C)[C@H]3[C@@](O)(C(=O)OC)[C@H](OC(C)=O)[C@]5(CC)C=CCN6CC[C@]43[C@@H]65)C2)C1` [VINBLASTINE]: the results for the Activity result in the assay with A549 [28], in the assay with A549 [30] and with A549 [33] were “Dose-dependent effect”, 30% and 30%, respectively. Also, the result in the assay on A549 [29], with A549 [31], in the assay on A549 [32], in the assay on A549 [34] and in the assay with A549 [35] was Active.
